PKD1 kinase inh: inhibitors of human PKD1 kinase, biochemical, fluorescence polarization; Serine/threonine-protein kinase D1 (Homo sapiens), Q15139; PKD1 kinase fluorescence polarization assay; inhibition, % (concentration not given with the values); hit rate 0.056% among 200,000; in the data active = inhibition above about 50%
FLuc stim CS: FLuc activators, initial screening, artefact control for FLuc-dependent activation tests, biochemical, ATPlite luminescence; Luciferin 4-monooxygenase (Photinus pyralis), P08659; ATPlite luciferase biochemical, 10 min; 0 = ATP-free wells, 1 = DMSO control; activation factor at 10 µM; 200,000 tested, under 10 active; AID 1027, 2008;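 active = luciferase activation factor, scaled between plate controls, of at least 2 with compound at 10 µM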
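assay system = Luciferase/luciferin detection reagent, cell-free biochemical luciferase assay | also added = ATP substrate | times = 10 min post-reagent at room temperature | measured by = luminescence from luciferase reaction | measure = luciferase activation, seen as luminescence increase over controls | benchmarks = low control with PBS replacing ATP, high control enzyme plus ATP without compound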
C8 TRAIL sens: viability loss with TRAIL in NB7+C8 cells, primary screen, TRAIL sensitizer project, cell-based, ATPlite luminescence | inhibition (viability loss, TRAIL sensitization), % at 10 µM | hit rate 1% among 360,000;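 active = compounds causing at least 50% loss of cell viability in the single-dose screen, relative to plate controls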
PPC-1+TRAIL kill: compounds killing PPC-1 cancer cells with TRAIL present, primary screen, TRAIL potentiator project, ATPLite luminescence, uHTS; PPC-1 cells + TRAIL, ATPLite viability luminescence; cell killing (% activity), % at 4 µM or 5 µM; hit rate 0.41% among 220,000;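 active = cell killing above 50% in the first pass at 4 µM, then a duplicate retest at 5 µM averaging 50% or more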;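 also: plate controls were cells with TRAIL plus DMSO for no effect and medium-only wells lacking cells for full effect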
Wee1 degr inh: Wee1 degradation inhibitors, primary screen, cell-based, HeLa, Wee1K328M-luciferase, luminescence; HeLa Luc-Wee1K328M stability; 100% = proteasome inhibitor MG132 effect; reporter increase, % at 5 µM; hit rate 1.2% among 220,000;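 active = activation above the mean of all tested compounds plus 3 SD, set per screening run, cut at about 8.8% in these data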;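 also: cells exposed to compound for 20 h before luminescence read; 0% = DMSO alone and 100% = MG132 at 30 µM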
Target sequence (P30291 whole entry K328M): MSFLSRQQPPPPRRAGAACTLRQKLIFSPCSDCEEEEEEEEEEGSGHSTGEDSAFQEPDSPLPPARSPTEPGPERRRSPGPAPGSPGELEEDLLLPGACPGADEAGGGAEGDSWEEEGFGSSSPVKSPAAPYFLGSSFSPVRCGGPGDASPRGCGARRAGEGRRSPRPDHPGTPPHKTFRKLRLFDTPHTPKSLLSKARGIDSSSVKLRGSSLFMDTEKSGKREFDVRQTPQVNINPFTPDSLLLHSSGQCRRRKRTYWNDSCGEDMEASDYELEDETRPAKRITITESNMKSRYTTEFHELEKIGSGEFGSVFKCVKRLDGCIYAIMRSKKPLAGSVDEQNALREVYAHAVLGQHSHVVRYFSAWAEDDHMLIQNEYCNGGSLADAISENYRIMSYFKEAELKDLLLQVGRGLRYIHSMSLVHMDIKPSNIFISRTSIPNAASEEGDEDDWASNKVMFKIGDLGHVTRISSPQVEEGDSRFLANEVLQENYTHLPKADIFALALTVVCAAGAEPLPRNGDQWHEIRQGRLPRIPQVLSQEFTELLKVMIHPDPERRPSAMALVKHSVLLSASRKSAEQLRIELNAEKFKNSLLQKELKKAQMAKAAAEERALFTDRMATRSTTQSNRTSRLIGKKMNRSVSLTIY
FLuc inhib CS: firefly luciferase enzyme inhibitors, primary screen, artefact control for luciferase-based inhibitor screens, biochemical, luminescence, ATPLite; Luciferin 4-monooxygenase (Photinus pyralis), P08659; hit rate 1.5% among 200,000; 10 min; inhibition, % at 10 µM;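 active = inhibition above about 50% when tested at 10 µM, limit read from the data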
PPC1 cytotox: cytotoxicity in PPC-1 cells, confirmation, cytotoxicity control for TRAIL apoptosis potentiator project, cell-based, ATP content luminescence | shares compounds with PPC-1+TRAIL kill | PPC-1 viability, ATPlite luminescence, overnight | cytotoxicity, % at 5 µM | hit rate 50% among 1,200;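 active = reconfirmed compounds whose average cytotoxicity reaches 50% or more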;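 also: 0% = DMSO-treated cells and 100% = wells holding medium but no cells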
The depositor's hits bear a star; / = no result shown. An excerpt weighted towards active compounds, which were near 2.2% of everything screened.

SMILES | PKD1 kinase inh | FLuc stim CS | C8 TRAIL sens | PPC-1+TRAIL kill | Wee1 degr inh | FLuc inhib CS | PPC1 cytotox
O=C(CN(C(=O)CCC(=O)Nc1nccs1)C1CCCC1)NCc1ccc2c(c1)OCO2 | -8 | 1.1 | -5 | 3 | -2 | -6 | /
COC(=O)c1ccc(N2C(c3cccc(OC)c3)=Cc3ccc(F)cc3C2c2c(C)[nH]c3ccccc23)cc1 (stereo not given) | / | / | 7 | / | / | / | /
Nc1nn2cc(-c3ccccc3)nc2c2ccccc12 | -2 | 0.2 | 56* | 47 | 3 | 85* | 51*
C(=C\c1ccccn1)/c1ccncc1 | / | / | -4 | 18 | 2 | / | /
Cc1cccc(C(=O)n2c(=S)nc3ccccn32)c1 | 1 | 0.1 | 74* | 70* | 6 | 91* | 70*
COc1ccc2[nH]c(C)c(C(=O)CN(C)CC3OCCO3)c2c1 | / | / | / | -2 | -3 | / | /
N#C/C(=C(/O)c1ccc(Br)s1)c1nc2ccccc2[nH]1 | / | / | 24 | / | / | / | /
CCOc1ccc(/C=N/NC(=O)c2nnn(-c3nonc3N)c2-c2cccs2)cc1 | / | / | -7 | / | / | / | /
COc1ccc(-c2cc(C(=O)N3CCN(c4ccccn4)CC3)c3ccccc3n2)cc1 | 13 | 0.2 | 58* | 51* | -1 | 80* | 53*
CCN(CC)CCNC(=O)c1ccc2c(c1NCCO)C(=O)c1ccccc1C2=O | / | / | 95* | 33 | -4 | / | 27
Cc1ccccc1OCC(=O)NCCCNC(=O)c1ccccn1 | / | / | -14 | / | / | / | /
COc1ccc(OC)c(C(c2nnnn2C2CCCC2)N2CCN(c3ccc(F)cc3)CC2)c1 (stereo not given) | 0 | 1.1 | 10 | 1 | -3 | -6 | /
Cc1ccccc1OCC(=O)N/N=C/c1cn(C)c2ccccc12 | / | / | -9 | 24 | 1 | / | /
Cc1ccc(-c2c(C)sc(=NC(=O)c3ccco3)n2C)cc1 | 0 | 0.1 | 65* | 39 | 4 | 86* | 36
O=C(CSc1nnc(Nc2ccccc2F)s1)NC1CC1 | / | / | -8 | / | / | / | /
Cc1nn(C(C)(C)C)c(C)c1/C=N/OC(=O)Nc1ccc(Cl)cc1 | / | / | 88* | 85* | -5 | / | 86*
CCOC(=O)c1nn(-c2ccc3c(c2)OCCO3)cc1O | -2 | 0.2 | 54* | 48 | 9 | 84* | 49
CS(=O)c1nc(-c2ccc(Br)cc2)cc(-c2ccccc2)c1C#N (stereo not given) | -14 | 1 | 81* | 71* | 3 | -5 | 73*
Cc1c(Cl)ccc2c(C(=O)O)cc(-c3ccccc3)nc12 | / | / | 35 | 16 | 0 | / | 23
O=C(NCC(c1ccco1)N1CCN(c2ccccc2)CC1)C(=O)NC1CCCCC1 (stereo not given) | / | / | 5 | / | / | / | /
COc1ccc(-c2cc3ncc(-c4ccccc4)c(N)n3n2)cc1 | -4 | 0.2 | 62* | 41 | 5 | 79* | 52*
O=C(Cc1ccccc1)Nc1ccccc1N1CCCC1 | -11 | 1 | 2 | -1 | -3 | -4 | /
O=C(Nc1ccc(CN2CCCCC2)cc1)Nc1ccccc1Cl | -2 | 1 | 11 | 6 | 0 | 4 | /
Cc1ccc(/C=N\Nc2nc3ccc(Cl)cc3[nH]2)o1 | -6 | 0.7 | 9 | 7 | 3 | 26 | 10
O=C(CSc1nnc(Cc2cccs2)n1C1CCCCC1)N1CCCc2ccccc21 | -3 | 1 | 20 | 2 | -1 | 1 | 7
SMILES | PKD1 kinase inh | FLuc stim CS | C8 TRAIL sens | PPC-1+TRAIL kill | Wee1 degr inh | FLuc inhib CS | PPC1 cytotox
Oc1ccc(-c2nnc(-c3ccc(O)cc3)nn2)cc1 | -5 | 0.2 | 64* | 53* | 1 | 78* | 54*
COC(=O)c1cnn(-c2ccc(F)cc2F)c1/C=N/NC(N)=S | / | / | 4 | 6 | -3 | / | /
CC1CCN(C(=O)Cn2c(=O)n(-c3ccc(F)cc3)c(=O)c3sccc32)CC1 | 3 | 1.1 | 4 | -2 | 1 | -6 | /
CCOc1ccc2[nH]c(S(=O)(=O)CC)nc2c1Cl | -1 | 1 | -6 | 7 | 5 | -2 | 22
N#CCc1nc(CSc2nc3ccccc3s2)cs1 | -11 | 0.9 | 29 | -15 | -1 | 6 | -32
c1ccc2nc(-c3nc4ccccc4[nH]3)ccc2c1 | 2 | 0.1 | 90* | 87* | -1 | 94* | 84*
O=C(COC(=O)CN1C(=O)c2ccccc2C1=O)Nc1ccc(S(=O)(=O)N2CCCC2)cc1 | 2 | 1.1 | 38 | 13 | 0 | -11 | 16
CCOC(=O)C1CN(S(=O)(=O)c2cccs2)c2ccc(CC(=O)OC)cc2O1 (stereo not given) | / | / | -17 | / | / | / | /
COc1ccc2c(c1)sc1nc(-c3ccccc3)cn12 | -1 | 0 | 96* | 93* | -2 | 97* | 92*
O=C(CCl)Nc1cc(SCC(O)CO)cc([N+](=O)[O-])c1 (stereo not given) | -4 | 1 | 2 | 48 | -1 | 1 | 50*
CCCn1nnc(NC(=O)c2ccc(OC)cc2)n1 | -5 | 0.9 | 7 | 8 | 3 | 13 | /
O=C(NC1CCCC1)C1CCCN1C(=O)Oc1ccccc1 (stereo not given) | 0 | 1.1 | -3 | 12 | -3 | -6 | /
Nc1ccc(-c2nc3ccc(N)cc3s2)cc1 | / | / | 84* | 82* | -2 | / | 80*
O=C(CSc1ncccc1C(=O)O)Nc1ccc2c(c1)OCCO2 | / | / | 8 | / | / | / | /
COc1ccc(NC(=O)Nc2cccs2)cc1OC | -3 | 0.6 | 15 | 5 | -1 | 38 | /
N/C(=N\OC(=O)Cc1ccc(-c2ccccc2)cc1)c1ccccn1 | 3 | 1.1 | -7 | 6 | 0 | -5 | /
Clc1ccccc1/C=C/c1nc(-c2ccccn2)no1 | / | / | 69* | 71* | -4 | / | 67*
CCOC(=O)[C@@H]1[C@H]2COc3cc(OC)ccc3[C@H]2N2C(=O)N(c3cccc(F)c3)C(=O)[C@]12C | / | / | 5 | / | / | / | /
Cn1c(N/N=C/c2c[nH]c3ccccc23)nc2ccccc21 | 0 | 0.6 | 46 | 4 | 0 | 38 | /
O=C(Nc1ccc2c(c1)OCCO2)c1ccc(Br)o1 | 7 | 0.2 | 61* | 52* | 9.4* | 82* | 51*
COC(=O)C1CCN(C(=O)c2cc3c(=O)n4cccc(C)c4nc3n2Cc2ccccc2)CC1 | / | / | -11 | 12 | 2 | / | /
N#Cc1ccccc1COC(=O)c1cccc(S(=O)(=O)N2CCCC2)c1 | / | / | 8 | / | / | / | /
O=C(Cc1cccs1)NCc1ccco1 | -5 | 1.1 | -5 | 1 | 3 | -5 | -5
O=C(Nc1ccc2[nH]ccc2c1)c1ccc(F)cc1 | / | / | 88* | 84* | -3 | / | 84*
